SIAE primary: human SIAE inhibitors, primary screen, biochemical, fluorescence polarization, FP-Rh probe, 1536-well HTS; hit rate 0.69% among 370,000; inhibition, % at 9.66 µM; SIAE FP-Rh probe binding; AID 1053197, 2014; Sialate O-acetylesterase (Homo sapiens), Q9HAT2;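 active = inhibition above a cutoff: mean of compounds within the control limits plus 3 SD of those, cut at about 17% in these data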;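 also: 0% = plate median of compound wells and 100% = probe without SIAE protein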
Target sequence (Q9HAT2 whole entry, looked up): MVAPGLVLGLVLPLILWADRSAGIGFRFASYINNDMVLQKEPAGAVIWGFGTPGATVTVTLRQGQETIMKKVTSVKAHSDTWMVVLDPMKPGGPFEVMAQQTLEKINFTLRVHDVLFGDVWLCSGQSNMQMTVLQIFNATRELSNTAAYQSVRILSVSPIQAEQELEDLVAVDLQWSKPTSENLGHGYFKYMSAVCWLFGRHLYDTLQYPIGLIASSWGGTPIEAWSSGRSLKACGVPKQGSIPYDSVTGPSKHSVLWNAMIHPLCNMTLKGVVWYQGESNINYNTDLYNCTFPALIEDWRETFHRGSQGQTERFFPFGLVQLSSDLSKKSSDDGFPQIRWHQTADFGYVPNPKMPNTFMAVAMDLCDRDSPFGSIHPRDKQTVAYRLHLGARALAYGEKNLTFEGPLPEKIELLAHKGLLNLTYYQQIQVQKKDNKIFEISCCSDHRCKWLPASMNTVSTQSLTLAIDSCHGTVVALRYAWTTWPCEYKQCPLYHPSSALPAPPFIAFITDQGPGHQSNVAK
HTRA1 inh: HTRA1 serine protease inhibitors, primary screen, biochemical, fluorescence polarization, HTS | hit rate 0.5% among 340,000 | recombinant HTRA1, FP-rhodamine activity-based probe | inhibition, % at 5.96 µM; in the data active = inhibition above about 36%;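 also: 0% = enzyme with DMSO and 100% = wells lacking enzyme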
ABHD4 inh: ABHD4 inhibitors, primary screen, biochemical, fluorescence polarization, mouse. purified mABHD4, FP-Rh probe fluorescence polarization. inhibition, % at 8.92 µM. (Lyso)-N-acylphosphatidylethanolamine lipase (Mus musculus), Q8VD66. hit rate 0.54% among 370,000;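 active = inhibition exceeding the mean over every tested compound plus 3 SD, cut at about 30% in these data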;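 also: 0% = plate median of compound wells and 100% = S159A mutant with DMSO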
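Material: mouse ABHD4 enzyme, wild type; Benchmarks: S159A mutant high control, sample median low control; Buffer or medium: HEPES pH 7.0, NaCl, Pluronic buffer; Signal: fluorescence polarization; Read-out: percent inhibition of probe binding, normalized to plate controls; Timing: pre-incubation 45 min, probe exposure 60 min, at 25 °C; Dosing: 8.92 µM, single dose.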
RBBP9 inh: human RBBP9 inhibitors, primary screen, biochemical, fluorescence polarization, FP-Rh probe, HTS; Serine hydrolase RBBP9 (Homo sapiens), O75884; recombinant RBBP9; inhibition, % at 7.94 µM; hit rate 0.2% among 220,000;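 active = inhibition above the campaign mean of all tested compounds plus 3 SD, cut at about 14% in these data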;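 also: plate controls were DMSO wells with RBBP9 for no effect and wells lacking RBBP9 protein for full effect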
Target sequence (O75884 whole entry, looked up): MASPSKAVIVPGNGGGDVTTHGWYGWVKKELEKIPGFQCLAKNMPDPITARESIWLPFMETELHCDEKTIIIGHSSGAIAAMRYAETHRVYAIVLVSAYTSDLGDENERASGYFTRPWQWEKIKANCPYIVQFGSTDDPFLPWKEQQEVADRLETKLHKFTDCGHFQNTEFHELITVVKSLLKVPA
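system = RBBP9 protein | input = RBBP9 at 2.5 µM in dispensed solution, before mixing | measured by = fluorescence polarization (mP), excitation 525 nm, emission 598 nm | incubation = enzyme-compound preincubation 30 min, then probe labeling 45 min, 25 °C | buffer or medium = Tris-NaCl-Pluronic buffer, pH 8.0 | compound = single dose 7.94 µM | also added = FP-Rh probe, 375 nM dispensing solution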
SIAE confirm: human SIAE inhibitors, retest, confirmation, biochemical, fluorescence polarization, FP-Rh probe, triplicate. shares compounds with SIAE primary. SIAE FP-Rh activity-based probe. inhibition, % at 9.66 µM. hit rate 13% among 2,300;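 active = mean inhibition of the replicates above the hit cutoff set in the primary screen, cut at about 17% in these data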;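 also: 0% = SIAE with DMSO and probe and 100% = probe without SIAE; inhibitors lower polarization as more probe stays unbound to SIAE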
* hit, by the source's call; / = no result given. An excerpt weighted towards active compounds, which were near 1.4% of everything screened.

SMILES	SIAE primary	HTRA1 inh	ABHD4 inh	RBBP9 inh	SIAE confirm
Cc1cccc(CN2[C@@H](C)[C@H](c3ccccc3)Oc3cc(Br)ccc3S2(=O)=O)c1	-6.2	/	2.2	/	/
Cc1cc(N/N=C/c2ccccc2)nc(NCc2ccccc2)n1	-0.4	-5.8	11.8	-11.6	/
S=c1[nH]nc(-c2ccncc2)n1/N=C/C=C/c1ccco1	19.0*	7.8	16.9	0.1	2.1
O=C(Nc1nc2c(Br)cccc2s1)c1ccc2c(c1)OCCO2	22.4*	/	-29.5	/	-60.4
Cc1ccc(-n2c(SCC(=O)Nc3ccc(S(=O)(=O)Nc4nccs4)cc3)nnc2-c2cccs2)cc1	-21.7	/	-31.2	/	/
COc1ccc(N=C2SC(C(=O)O)CC(=O)N2Cc2ccc(OC)c(OC)c2)cc1 (configuration not stated)	80.1*	0.1	3.6	5.0	-0.6
CN(C)c1ccc(N2C(=O)CC(Nc3ccc(N4CCOCC4)cc3)C2=O)cc1 (configuration not stated)	11.4	6.5	21.1	-0.7	/
COc1cc(Br)c(/C=C/c2ccc3cccc(O)c3n2)cc1OC	7.9	9.7	9.2	/	/
COc1ccccc1OCc1ccc(C(=O)N2CCOCC2)o1	20.3*	2.5	-0.1	9.7	4.0
Cc1cc([N+](=O)[O-])nn1Cc1ccc(C(=O)N/N=C/c2ccc(O)cc2O)cc1	19.1*	11.1	12.2	1.1	5.3
CN1/C(=C/C=C(C#N)C#N)C(C)(C)c2ccccc21	24.6*	-5.9	-6.7	-4.3	80.8*
O=C(NCc1ccc(C(=O)N2CCCC2)cc1)c1cccc(Br)c1	-1.1	/	3.7	/	/
O=C(CCl)N1c2ccccc2SCC1c1ccccc1 (configuration not stated)	19.3*	-1.6	-1.2	/	2.8
CCOC(=O)Cn1cc(CN2C(C(=O)OC)CN(C3CC3)CCS2(=O)=O)nn1 (configuration not stated)	2.3	/	3.0	/	/
C[C@@H]1CN([C@@H](C)CO)C(=O)c2cc(NC(=O)Nc3ccc4c(c3)OCO4)ccc2O[C@H]1CN(C)S(=O)(=O)c1ccc(F)cc1	14.8	-3.9	4.6	/	/
COc1cc(/C=N\NC(=O)c2ccc(-c3ccccc3)cc2)cc(OC)c1OC(C)=O	22.9*	-19.3	2.4	/	2.4
Cc1c(N=Cc2cccnc2)c(=O)n(-c2ccccc2)n1C	21.1*	1.7	5.2	-2.3	2.9
CCN(CC)C1=NC=CC(c2ccccc2)=CC1C (configuration not stated)	28.5*	2.3	-7.1	-7.3	-3.3
CC(=O)c1sc(N/N=C/c2cccc(O)c2)nc1C	0.8	0.0	7.8	3.3	/
CCOc1ccc(NC(=O)Nc2cc(-c3ccccc3)sc2C(=O)OC)cc1	29.0*	-0.2	2.9	-6.5	-4.7
O=C(Nc1ccccc1)Nc1nnc([C@@H]2C[C@H](O)[C@@H](CO)O2)s1	47.0*	/	4.9	/	0.4
COc1ccc(NC(=O)c2cc3c(-c4ccc(OC)c(OC)c4)nn(C)c3s2)cc1OC	18.8*	13.8	17.3	3.5	13.4
CC(=O)Nc1ccc(NC(=O)c2cc(S(=O)(=O)N3CCCCC3)ccc2N2CCOCC2)cc1	-7.4	2.4	-3.0	/	/
CC(C)CN1C(=O)C[C@@]2(C(=O)N(C)c3ccc(NS(=O)(=O)C4CCCCC4)cc32)C1c1ccccc1 (some centres not stated)	0.1	/	2.6	/	/
Oc1ccc(F)c2cccnc12	1.1	24.1	1.5	-1.7	/
SMILES	SIAE primary	HTRA1 inh	ABHD4 inh	RBBP9 inh	SIAE confirm
CCOC(=O)/C(=N/Nc1ccccc1)c1csc(Nc2ccccc2)n1	9.2	26.6	9.6	1.5	/
CCC(C)C(=O)Nc1nnc(SCC(=O)NC(C)(C)C)s1 (configuration not stated)	-6.0	0.4	2.7	-7.5	/
CN(C)c1ccc(N=c2sc3ccccc3n2C)cc1	-2.3	16.8	9.8	12.3	/
Oc1[nH]c2ccccc2c1N=Nc1nc2ccccc2s1	-0.5	11.3	-5.6	-4.9	/
O=C(Nc1ccc(S(=O)(=O)Nc2nccs2)cc1)C1CCCCC1	20.2*	-1.1	-3.7	2.4	5.3
COc1cccc(C2C3=C(CCCC3=O)Nc3[nH]n(-c4ccccc4)c(=O)c32)c1 (configuration not stated)	19.4*	6.3	-4.5	-2.1	1.0
C/C(=N\O)c1cc(Cl)cc(Cl)c1O	24.8*	0.8	6.6	6.6	30.3*
CCCCCCCCC(c1nc2ccccc2[nH]1)N1CCN=C1c1cc2ccccc2[nH]1 (configuration not stated)	21.7*	/	25.6	/	28.5*
CN(C)c1ccc(C(=O)Nc2nnc(-c3ccc(Cl)cc3)o2)cc1	18.3*	15.0	-1.7	-9.3	5.4
Cc1[nH]n(-c2ccccc2)c(=O)c1Sc1ccc(Cl)cc1	-5.0	-7.1	1.0	-8.5	/
Cc1ccc(C)c(Cn2cnc3c(cnn3C(C)(C)C)c2=O)c1	21.8*	-4.5	-6.8	-0.2	-2.3
COC(=O)[C@]12C[C@H](CC(=O)NCCCCc3ccccc3)C(=O)N(Cc3ccco3)C1=C[C@H](C(C)(C)C)O[C@@H]2C	-4.8	/	-8.0	/	/
CCN(Cc1ccccc1)c1ccccc1	3.5	-0.5	1.8	/	/
NC(=O)c1ccc(NC(=O)c2cc(S(=O)(=O)N3CCCCC3)ccc2N2CCOCC2)cc1	21.2*	-2.9	5.2	/	-3.4
COc1cc(/C=N/NC(=O)c2ccc(COc3cc(C)ccc3C(C)C)cc2)cc(OC)c1O	21.9*	-9.2	-2.2	3.3	4.6
COc1ccc(CN2CCN(Cc3ccccc3F)CC2)c(OC)c1	17.3*	-7.6	7.2	/	-5.1
C/C(=N\NC(=O)Cc1csc(N2CCOCC2)n1)c1ccccc1	20.8*	-1.9	1.6	-4.2	-1.0
CC(=O)c1ccc(C(=O)Nc2nnc(-c3ccc(Cl)cc3)o2)cc1	-2.5	-1.5	-4.2	/	/
CCCCNC(=O)c1cnc(Cc2c[nH]c3ccccc23)c(I)c1	10.9	/	9.0	/	/
COc1ccc(CNC(=O)COC(=O)C2CC2C)cc1OC (configuration not stated)	23.9*	15.4	5.5	/	-1.9
O=c1[nH]n2c(=O)c3c([nH]c2c1N=Nc1cccc(Cl)c1)CCC3	-7.2	19.8	29.1	-3.6	/
CCOC(=O)C1=CCN(S(=O)(=O)c2ccc(Br)cc2)C1c1cccc(Cl)c1 (configuration not stated)	-4.4	/	-13.1	/	/
COc1ccc(-c2ccc3c(n2)CCCN3S(=O)(=O)c2ccc(OC)cc2)cc1	-6.0	/	-16.7	/	/
COc1cc(C(=O)NC2CC2)cc(OC)c1OC	-8.8	/	-11.9	/	/
COc1ccc(N2CCN(C(=O)CSc3nnnn3C3CC3)CC2)cc1	19.5*	10.5	-1.3	/	-2.5
Cc1cc(N/N=C/c2c(O)ccc3ccccc23)nc(-c2ccccc2O)n1	20.6*	-3.3	9.1	-11.6	-7.5
